Source: ChEMBL document CHEMBL1777690, “Synthesis and SAR studies of novel 2-(6-aminomethylaryl-2-aryl-4-oxo-quinazolin-3(4H)-yl)acetamide vasopressin V1b receptor antagonists” (Bioorg Med Chem Lett, 2011)
Activity calls are given as the source filed them. The rule behind the calls is not given here.

Legend:
Vasopressin V1b receptor = molecular target: T1, Vasopressin V1b receptor (Homo sapiens, UniProt P47901); assay: Displacement of [3H]AVP from human vasopressin V1b receptor expressed in CHO cells co-expressing VIP-luciferase by scintillation counting-based whole cell binding assay
T1 sequence (P47901 whole entry): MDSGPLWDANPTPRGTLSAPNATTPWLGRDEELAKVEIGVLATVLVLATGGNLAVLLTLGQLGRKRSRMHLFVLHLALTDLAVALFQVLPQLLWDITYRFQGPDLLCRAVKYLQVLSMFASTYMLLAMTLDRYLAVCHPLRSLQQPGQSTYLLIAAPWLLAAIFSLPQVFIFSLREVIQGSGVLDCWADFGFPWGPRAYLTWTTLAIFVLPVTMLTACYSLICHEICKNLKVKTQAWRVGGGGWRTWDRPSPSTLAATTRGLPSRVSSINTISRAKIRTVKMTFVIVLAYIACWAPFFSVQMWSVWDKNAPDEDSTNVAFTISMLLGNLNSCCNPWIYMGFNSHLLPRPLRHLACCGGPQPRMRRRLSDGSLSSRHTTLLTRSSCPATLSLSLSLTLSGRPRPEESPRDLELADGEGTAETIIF
In short: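 Whole-cell binding in CHO cells stably expressing human V1b (VIP-luciferase line), grown at 37 °C, 5% CO2 in DMEM/F12 with 10% FBS and 0.4 mg/mL G418. Seeded at 30,000 cells, cultured overnight, washed with PBS. Serially diluted compound with 5 nM [3H]-AVP (final) in PBS, 10 mM MgCl2, 0.1% BSA, 1% DMSO, 30 min at room temperature. Wells washed, dried, scintillation counted.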

[1] = Volume of distribution at steady state in Wistar rat at 1 mg/kg, iv; format: ADME, organism-based; design: dose 1 mg/kg, route intravenous; settings: in vivo, read-out: Vdss
In short: (§1)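 Male Wistar rats. iv dose 1 mg/kg in 10% (v/v) DMA in water. po dose 5 mg/kg in 5% (v/v) mulgofen in saline. Oral AUC reported as AUCt, iv AUC as AUCinf. Values given as mean ± spread.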

Homo sapiens [2] = organism: Homo sapiens; assay: Selectivity ratio for human vasopressin V1b receptor over human oxytocin receptor
[3] = Elimination half life in Wistar rat at 1 mg/kg, iv; format: ADME, organism-based; design: dose 1 mg/kg, route intravenous; settings: in vivo, read-out: beta t1/2 (converted); in short: as §1
Rattus norvegicus [4] = assay: Reduction in desmopressin/CRH-induced ACTH release in po dosed rat hyphalamic-pituitary-adrenal hyperactivity model; format: functional, organism-based
In short: (§2)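 Rats dosed orally with compound or vehicle (5% mulgofen in saline) at T=0. CRH (0.3 µg/kg) or PBS given iv via jugular catheter at T+100 min. dDAVP (0.5 mg/kg) or PBS given iv at T+120 min. 0.5 ml blood taken at T+130 min, kept on ice, centrifuged at 4 °C, plasma stored at -40 °C. ACTH measured by ELISA, drug level by mass spectrometry.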

[5] = Oral bioavailability in Wistar rat at 5 mg/kg, po; format: ADME, organism-based; settings: in vivo; in short: as §1
Homo sapiens [6] = organism: Homo sapiens; assay: Selectivity ratio for human vasopressin V1b receptor over human vasopressin V1a receptor
[7] = Apparent permeability of the compound from apical to basolateral side in human Caco2 cell membrane; settings: Caco-2
[8] = molecular target: T2, Vasopressin V1b receptor (Homo sapiens) (UniProt P47901); assay: Antagonist activity at human vasopressin V1b receptor expressed CHO cells co-expressing VIP-luciferase assessed as reporter gene linked AVP-mediated intracellular calcium mobilization; format: functional, cell-based
T2 sequence (whole entry): T1 sequence (P47901 whole entry)

[9] = Clearance in Wistar rat at 1 mg/kg, iv; format: ADME, organism-based; design: dose 1 mg/kg, route intravenous; settings: in vivo; in short: as §1
[10] = Intrinsic clearance in human liver microsomes
[11] = Apparent permeability of the compound from basolateral to apical side in human Caco2 cell membrane; format: ADME, cell-based; settings: Caco-2
[12] = AUC (infinity) in Wistar rat at 1 mg/kg, iv; format: ADME, organism-based; design: time infinity, dose 1 mg/kg, route intravenous; settings: plasma
In short: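 Male Wistar rats given a single intravenous dose of 1 mg/kg in 10% (v/v) DMA in water. AUC taken to infinity from plasma concentrations. Value reported as mean ± variability.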

[13] = AUCt in Wistar rat at 5 mg/kg, po; format: ADME, organism-based; design: dose 5 mg/kg, route oral; settings: plasma; in short: as §1
[14] = Inhibition of human Cytochrome P450; format: ADME
Rattus norvegicus [15] = assay: Reduction in desmopressin-induced ACTH release in rat hyphalamic-pituitary-adrenal hyperactivity model at 10 mg/kg, po; format: functional, organism-based; design: dose 10 mg/kg; in short: as §2
Homo sapiens [16] = organism: Homo sapiens; assay: Selectivity ratio for human vasopressin V1b receptor over human vasopressin V2 receptor

IC50 (Vasopressin V1b receptor) [nM] | SMILES | further results
1 | COc1cc(-c2nc3ccc(-c4cccc(CN(C)C)c4)cc3c(=O)n2CC(=O)NC(C)C)ccc1F | Vd [1]: 4.85 L/kg; fold change (FC) (Homo sapiens [2]): > 10000; half-life [3]: 1.61 h; inhibition (Rattus norvegicus [4]): Dose-dependent effect; bioavailability [5]: 45%; fold change (FC) (Homo sapiens [6]): > 10000; Papp A→B [7]: 6.8 ×10⁻⁶ cm/s; Activity [8]: Active; clearance [9]: 40.2 mL/min/kg; microsomal CLint [10]: < 12 µL/min/mg; Papp B→A [11]: 9.1 ×10⁻⁶ cm/s; AUC(0-inf) [12]: 441 ng·h/mL; AUC(0-t) [13]: 930 ng·h/mL; IC50 [14]: > 17000 nM; inhibition (Rattus norvegicus [15]): Active; fold change (FC) (Homo sapiens [16]): > 10000
79 | O=C(Cn1c(-c2ccccc2)nc2ccc(-c3cccc(CN4CCOCC4)c3)cc2c1=O)NCC1CC1 | –
77 | COc1cccc(-c2nc3ccc(-c4cncc(CN(C)C)c4)cc3c(=O)n2CC(=O)NC(C)C)c1 | –
> 20000 | O=C(Cn1c(-c2ccccc2)nc2ccc(-c3ccccc3CN3CCCCC3)cc2c1=O)NCC1CC1 | –
> 20000 | O=C(Cn1c(-c2ccccc2)nc2ccc(-c3ccc(CN4CCOCC4)cc3)cc2c1=O)NCC1CC1 | –
187 | CC(C)(C)NC(=O)Cn1c(-c2ccccc2)nc2ccc(-c3cccc(CN4CCC4)c3)cc2c1=O | –
397 | CC(C)NC(=O)Cn1c(-c2ccccc2)nc2ccc(-c3cccc(CN4CCC4)c3)cc2c1=O | –
> 20000 | O=C(Cn1c(-c2ccccc2)nc2ccc(-c3ccc(CN4CCCCC4)cc3)cc2c1=O)NCC1CC1 | –
1200 | NCc1cccc(-c2ccc3nc(-c4ccccc4)n(CC(=O)NCC4CC4)c(=O)c3c2)c1 | –
19 | CC(C)NC(=O)Cn1c(-c2cccc(Cl)c2)nc2ccc(-c3cccc(CN(C)C)c3)cc2c1=O | –

The remaining lines, values behind:

SMILES | IC50 (Vasopressin V1b receptor) [nM] | further results
COc1cccc(-c2nc3ccc(-c4cccc(CN5CCC5)c4)cc3c(=O)n2CC(=O)NC(C)C)c1 | 46 | –
CC(C)NC(=O)Cn1c(-c2cccc(Cl)c2)nc2ccc(-c3cccc(CN4CCC4)c3)cc2c1=O | 60 | –
O=C(Cn1c(-c2ccccc2)nc2ccc(-c3cccc(CN4CCCCC4)c3)cc2c1=O)NCC1CC1 | 60 | –
COc1ccccc1-c1nc2ccc(-c3cccc(CN4CCC4)c3)cc2c(=O)n1CC(=O)NC(C)C | 610 | –
O=C(Cn1c(-c2ccccc2)nc2ccc(-c3cccc(CN4CCC4)c3)cc2c1=O)NC1CC1 | 2550 | –
O=C(Cn1c(-c2ccccc2)nc2ccc(-c3cccc(CN4CCCC4)c3)cc2c1=O)NCC1CC1 | 388 | –
CCN(CC)Cc1cccc(-c2ccc3nc(-c4ccccc4)n(CC(=O)NCC4CC4)c(=O)c3c2)c1 | 540 | –
CCCNC(=O)Cn1c(-c2ccccc2)nc2ccc(-c3cccc(CN4CCC4)c3)cc2c1=O | 2350 | –
CC(C)NC(=O)Cn1c(-c2cccc(Cl)c2)nc2ccc(-c3cccc(CN4CCCCC4)c3)cc2c1=O | 9 | –
COc1cccc(-c2nc3ccc(-c4ccc(CN(C)C)o4)cc3c(=O)n2CC(=O)NC(C)C)c1 | 700 | –
COc1cccc(-c2nc3ccc(-c4cccc(CN5CCCCC5)c4)cc3c(=O)n2CC(=O)NC(C)C)c1 | 2 | –
O=C(Cn1c(-c2ccccc2)nc2ccc(-c3ccccc3CN3CCOCC3)cc2c1=O)NCC1CC1 | > 20000 | –
O=C(Cn1c(-c2ccccc2)nc2ccc(-c3cccc(CN4CCC4)c3)cc2c1=O)NC1CCCC1 | 238 | –
CC(C)CNC(=O)Cn1c(-c2ccccc2)nc2ccc(-c3cccc(CN4CCC4)c3)cc2c1=O | 1040 | –
COc1cccc(-c2nc3ccc(-c4cc(CN(C)C)ccc4F)cc3c(=O)n2CC(=O)NC(C)C)c1 | 7 | Papp A→B [7]: 12.1 ×10⁻⁶ cm/s; microsomal CLint [10]: 58 µL/min/mg; Papp B→A [11]: 23.3 ×10⁻⁶ cm/s
COCCNCc1cccc(-c2ccc3nc(-c4ccccc4)n(CC(=O)NCC4CC4)c(=O)c3c2)c1 | 642 | –
CN(C)Cc1cccc(-c2ccc3nc(-c4ccccc4)n(CC(=O)NCC4CC4)c(=O)c3c2)c1 | 314 | –
COc1cccc(-c2nc3ccc(-c4ccc(CN(C)C)s4)cc3c(=O)n2CC(=O)NC(C)C)c1 | 500 | –
O=C(Cn1c(-c2ccccc2)nc2ccc(-c3cccc(CN4CCC4)c3)cc2c1=O)NCC1CC1 | 275 | –
CNCc1cccc(-c2ccc3nc(-c4ccccc4)n(CC(=O)NCC4CC4)c(=O)c3c2)c1 | 320 | –
COc1cccc(-c2nc3ccc(-c4cc(CN(C)C)ccn4)cc3c(=O)n2CC(=O)NC(C)C)c1 | 52 | –
COc1cccc(-c2nc3ccc(-c4cccc(CN(C)C)c4)cc3c(=O)n2CC(=O)NC(C)C)c1 | 9 | microsomal CLint [10]: 45 µL/min/mg
COc1cccc(-c2nc3ccc(-c4cccc(CN(C)C)n4)cc3c(=O)n2CC(=O)NC(C)C)c1 | 37 | –
